# Measurements published in ChEMBL document CHEMBL1240347, “MK-7009, a potent and selective inhibitor of hepatitis C virus NS3/4A protease” (Antimicrob Agents Chemother, 2010).
# What was measured:
# Cathepsin S = Cathepsin S (Homo sapiens, UniProt P25774); assay: Inhibition of human Cathepsin S
# Cathepsin L2 = molecular target: T1, Cathepsin L2 (Homo sapiens, UniProt O60911); assay: Inhibition of human Cathepsin V
# T1 sequence (O60911 whole entry): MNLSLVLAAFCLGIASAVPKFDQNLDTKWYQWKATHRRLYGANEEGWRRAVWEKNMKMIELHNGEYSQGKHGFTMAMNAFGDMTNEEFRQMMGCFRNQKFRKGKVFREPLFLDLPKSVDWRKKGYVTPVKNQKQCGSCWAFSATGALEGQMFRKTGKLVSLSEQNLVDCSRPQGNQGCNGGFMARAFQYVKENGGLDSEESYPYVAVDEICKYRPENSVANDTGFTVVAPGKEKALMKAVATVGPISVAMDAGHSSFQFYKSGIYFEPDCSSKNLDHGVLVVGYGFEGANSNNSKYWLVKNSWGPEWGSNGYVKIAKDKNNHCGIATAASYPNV
# Neutrophil elastase = molecular target: T2, Neutrophil elastase (Homo sapiens, UniProt P08246); assay: Inhibition of human Neutrophil elastase 2
# T2 sequence (P08246 whole entry): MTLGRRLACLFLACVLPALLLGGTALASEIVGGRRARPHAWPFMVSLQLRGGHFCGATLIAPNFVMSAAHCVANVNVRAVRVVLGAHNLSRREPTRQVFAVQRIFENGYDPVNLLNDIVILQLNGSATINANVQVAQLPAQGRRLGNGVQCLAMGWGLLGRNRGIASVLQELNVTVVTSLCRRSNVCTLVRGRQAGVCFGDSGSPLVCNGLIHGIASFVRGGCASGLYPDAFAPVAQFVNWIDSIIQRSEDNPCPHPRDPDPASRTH
# Hepatitis C virus [1] = assay: Antiviral activity against Hepatitis C virus containing NS3/4a H77 sequence by transient cell-base protease activity; format: functional, organism-based, Hepacivirus hominis
# Hepatitis C virus [2] = assay: Antiviral activity against Hepatitis C virus containing NS3/4a ps20 sequence by transient cell-base protease activity; format: functional, organism-based, Hepacivirus hominis
# Summary of the method: (§1)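 Transient cell-based phenotype assay of protease activity, using NS3/4A sequences cloned from plasma of HCV-infected patients. EC50s were determined.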
# Hepatitis C virus [3] = assay: Antiviral activity against Hepatitis C virus containing NS3/4a ps30 sequence by transient cell-base protease activity; format: functional, organism-based, Hepacivirus hominis; summary of the method: as §1
# Hepatitis C virus [4] = assay: Antiviral activity against Hepatitis C virus containing NS3/4a ps33 sequence by transient cell-base protease activity; format: functional, organism-based, Hepacivirus hominis; summary of the method: as §1
# [5] = Inhibition of human Chymotrypsin
# Hepatitis C virus [6] = assay: Antiviral activity against Hepatitis C virus containing NS3/D168Y protease mutant activity by TaqMan-based assay; format: functional, organism-based, Hepacivirus hominis
# Hepatitis C virus [7] = assay: Antiviral activity against Hepatitis C virus containing NS3/R155K protease mutant activity by TaqMan-based assay; format: functional, organism-based, Hepacivirus hominis
# Summary of the method: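 Panel of stable HCV replicon cell lines carrying NS3 protease mutations. Replicon RNA read out by a TaqMan-based assay, and EC50 values determined.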
# Hepatitis C virus [8] = assay: Antiviral activity against Hepatitis C virus containing NS3/F43S protease mutant activity by TaqMan-based assay; format: functional, organism-based, Hepacivirus hominis
# [9] = Cytotoxicity against […] cells; format: cell-based; details: HB1
# Hepatitis C virus [10] = assay: Antiviral activity against Hepatitis C virus genotype 1b infected in […] cell by cell-based HCV replicon assay in presence of 10% fetal bovine serum; format: functional, organism-based, Hepacivirus hominis
# Summary of the method: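 Stable genotype 1b (con1) replicon cell line HB1, assayed in medium with 10% fetal bovine serum.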
# [11] = Inhibition of Hepatitis C virus genotype 2a NS3/4A protease activity; parameters: species or system Hepatitis C virus subtype 2a
# Summary of the method: (§2)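 Recombinant NS3/4A protease was expressed in and purified from E. coli. Inhibition was measured by a time-resolved, internally quenched fluorescence assay at low enzyme concentration. Kis were reported.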
# Hepatitis C virus [12] = assay: Inhibition of Hepatitis C virus genotype 1b NS3/4A protease activity; parameters: species or system Hepatitis C virus subtype 1b; summary of the method: as §2
# [13] = Inhibition of Hepatitis C virus genotype 1a NS3/4A protease activity; parameters: species or system Hepatitis C virus subtype 1a; summary of the method: as §2
# [14] = Metabolic stability in chimpanzee liver assessed as drug level at 10 mg/kg, po after 12 hrs by LC/MS/MS analysis; format: ADME, organism-based, Pan troglodytes; parameters: dose 10 mg/kg, route oral; details: read-out: Drug uptake
# Summary of the method: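 Two uninfected chimpanzees were dosed orally in chocolate milk vehicle (0.67 ml/kg). A liver biopsy (~200 μl) was taken under sedation at the single 12-h time point, homogenized in 4 volumes of deionized water, and analysed by LC/MS/MS after protein precipitation.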
# [15] = Metabolic stability in rhesus monkey liver assessed as drug level at 5 mg/kg, po after 24 hrs by LC/MS/MS analysis; format: ADME, organism-based, Macaca mulatta; parameters: dose 5 mg/kg, route oral; details: read-out: Drug uptake
# Summary of the method: (§3)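 Single oral dose in polyethylene glycol 400 (2.0 ml/kg). A liver biopsy (~200 μl) was taken under sedation and homogenized in 4 volumes of deionized water. Drug was quantified by LC/MS/MS after protein precipitation.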
# [16] = Metabolic stability in dog liver assessed as drug level at 5 mg/kg, po after 24 hrs by LC/MS/MS analysis; format: ADME, organism-based, Canis lupus familiaris; parameters: dose 5 mg/kg, route oral; details: read-out: Drug uptake; summary of the method: as §3
# [17] = AUC (0-24 hrs) in rhesus monkey at 5 mg/kg, po by LC/MS/MS analysis; format: ADME, organism-based, Macaca mulatta; parameters: time < 24 hr, dose 5 mg/kg, route oral; details: plasma
# Summary of the method: (§4)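 Dosed orally as a solution in polyethylene glycol 400 (2.0 ml/kg), with n = 3. EDTA plasma was centrifuged off and held at −70°C. Drug levels were determined by LC/MS/MS following protein precipitation.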
# [18] = Cmax in Chimpanzee at 10 mg/kg, po by LC/MS/MS analysis; format: ADME, organism-based, Pan troglodytes; parameters: dose 10 mg/kg, route oral; details: in vivo
# Summary of the method: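 Two HCV-uninfected chimpanzees (about 57 and 52 kg) drank the dose voluntarily in a chocolate milk vehicle (0.67 ml/kg). EDTA plasma was stored at −70°C and quantified by LC/MS/MS after protein precipitation.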
# [19] = Cmax in dog at 5 mg/kg, po by LC/MS/MS analysis; format: ADME, organism-based, Canis lupus familiaris; parameters: dose 5 mg/kg, route oral; details: in vivo; summary of the method: as §4
# [20] = Cmax in rhesus monkey at 5 mg/kg, po by LC/MS/MS analysis; format: ADME, organism-based, Macaca mulatta; parameters: dose 5 mg/kg, route oral; details: in vivo; summary of the method: as §4
# [21] = AUC (0-24 hrs) in rhesus monkey at 2 mg/kg, iv by LC/MS/MS analysis; format: ADME, organism-based, Macaca mulatta; parameters: time < 24 hr, dose 2 mg/kg, route intravenous; details: plasma
# Summary of the method: (§5)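 Fasted animals received an intravenous bolus in DMSO at 1.0 ml/kg (rat), 0.1 ml/kg (dog) or 0.1 ml/kg (rhesus), with n = 3. Blood was drawn into EDTA tubes, and plasma was separated by centrifugation and stored at −70°C. Drug was quantified by LC/MS/MS after protein precipitation.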
# [22] = AUC (0-24 hrs) in dog at 2 mg/kg, iv by LC/MS/MS analysis; format: ADME, organism-based, Canis lupus familiaris; parameters: time < 24 hr, dose 2 mg/kg, route intravenous; details: plasma; summary of the method: as §5
# [23] = AUC (0-24 hrs) in rat at 2 mg/kg, iv by LC/MS/MS analysis; format: ADME, organism-based; parameters: time < 24 hr, dose 2 mg/kg, route intravenous; details: plasma; summary of the method: as §5
# [24] = Half life in rhesus monkey at 2 mg/kg, iv by LC/MS/MS analysis; format: ADME, organism-based, Macaca mulatta; parameters: dose 2 mg/kg, route intravenous; details: in vivo; summary of the method: as §5
# [25] = Volume of distribution in dog at 2 mg/kg, iv by LC/MS/MS analysis; format: ADME, organism-based, Canis lupus familiaris; parameters: dose 2 mg/kg, route intravenous; details: in vivo
# Summary of the method: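 Fasted animals received an IV bolus in DMSO at 1.0 ml/kg for rats and 0.1 ml/kg for dogs and rhesus monkeys, at 2 mg/kg; n = 3 per species. Blood was drawn into EDTA tubes at set times, and plasma was separated by centrifugation and stored at −70°C. Drug was quantified by LC/MS/MS after protein precipitation.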
# Hepatitis C virus [26] = assay: Antiviral activity against Hepatitis C virus containing NS3/4a ps36 sequence by transient cell-base protease activity; format: functional, organism-based, Hepacivirus hominis; summary of the method: as §1
# Hepatitis C virus [27] = assay: Antiviral activity against Hepatitis C virus containing NS3/4a ps38 sequence by transient cell-base protease activity; format: functional, organism-based, Hepacivirus hominis; summary of the method: as §1
# Hepatitis C virus [28] = assay: Antiviral activity against Hepatitis C virus containing NS3/4a ps40 sequence by transient cell-base protease activity; format: functional, organism-based, Hepacivirus hominis; summary of the method: as §1
# Cathepsin S, sequence (P25774 whole entry): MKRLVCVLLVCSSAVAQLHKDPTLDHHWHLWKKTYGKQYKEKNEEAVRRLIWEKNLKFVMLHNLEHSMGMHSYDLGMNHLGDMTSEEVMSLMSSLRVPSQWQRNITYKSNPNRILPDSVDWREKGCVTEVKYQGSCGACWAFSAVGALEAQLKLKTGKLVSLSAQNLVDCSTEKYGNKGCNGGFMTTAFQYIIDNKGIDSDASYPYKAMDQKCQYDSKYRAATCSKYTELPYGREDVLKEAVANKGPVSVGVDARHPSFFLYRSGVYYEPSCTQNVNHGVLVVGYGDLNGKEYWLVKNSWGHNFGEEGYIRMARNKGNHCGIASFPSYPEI
smiles,measurement,setting,value
CC[C@@H]1C[C@]1(NC(=O)[C@@H]1C[C@@H]2CN1C(=O)[C@H](C(C)(C)C)NC(=O)OCC(C)(C)CCCCc1cccc3c1CN(C3)C(=O)O2)C(=O)NS(=O)(=O)C1CC1 [VANIPREVIR],IC50,Cathepsin S,> 10000 nM
same,IC50,Cathepsin L2,> 10000 nM
same,IC50,Neutrophil elastase,> 10000 nM
same,EC50,Hepatitis C virus [1],4.5 nM
same,EC50,Hepatitis C virus [2],2.9 nM
same,EC50,Hepatitis C virus [3],27 nM
same,EC50,Hepatitis C virus [4],9.5 nM
same,IC50,[5],520 nM
same,EC50,Hepatitis C virus [6],430 nM
same,EC50,Hepatitis C virus [7],350 nM
same,EC50,Hepatitis C virus [8],7.8 nM
same,EC50,[9],> 50000 nM
same,EC50,Hepatitis C virus [10],5 nM
same,Ki,[11],1 nM
same,Ki,Hepatitis C virus [12],0.06 nM
same,Ki,[13],0.07 nM
same,concentration at 12 h,[14],31000 nM
same,concentration at 24 h,[15],200 nM
same,concentration at 24 h,[16],600 nM
same,AUC(0-t) at 24 h,[17],0.05 µM·h
same,Cmax,[18],900 nM
same,Cmax,[19],500 nM
same,Cmax,[20],10 nM
same,AUC(0-t) at 24 h,[21],2.5 µM·h
same,AUC(0-t) at 24 h,[22],4.1 µM·h
same,AUC(0-t) at 24 h,[23],0.6 µM·h
same,half-life,[24],1.3 h
same,Vd,[25],0.3 L/kg
same,EC50,Hepatitis C virus [26],4.9 nM
same,EC50,Hepatitis C virus [27],6 nM
same,EC50,Hepatitis C virus [28],2.9 nM
